According to ChEMBL document CHEMBL1127837, “6,9-Bis[(aminoalkyl)amino]benzo[g]isoquinoline-5,10-diones. A novel class of chromophore-modified antitumor anthracene-9,10-diones: synthesis and antitumor evaluations” (J Med Chem, 1994):
Converted amounts (≈) assume the structure as drawn. “And” between values parts separate entries of the source, which are not always exact repeats. Equal entries are not always repeated.

Legend:
LoVo = assay: Tested in vitro for cytotoxic activity against Human colon Adenocarcinoma sensitive cell line (LoVo); format: functional, cell-based
Summary of the method: (§1)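 LoVo and doxorubicin-resistant LoVo/Dx colon cells grown in Ham's F12 with 10% fetal calf serum, glutamine, vitamins and Hepes at 37 °C. 2.5 × 10^5 cells/mL plated and preincubated 24 h, then exposed to drug for 144 h. MTT read-out at 570 nm. IC50 (µg/mL) derived; resistance index = IC50 resistant / IC50 sensitive line.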

[1] = (§2) The compound was tested for antitumor activity against P388 murine leukemia by measuring maximum tolerated dose; format: ADME, organism-based; settings: mouse, in vivo; read-out: LD10
Summary of the method: (§3)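 CD2F1 mice were given 10^6 P388 cells iv, followed by iv treatment on days 1, 4 and 7 after transplantation. Mice were observed daily for toxicity and survival for 60 days. The value is the maximum tolerated dose, taken as LD10, or else the maximum dose administered.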

P388 = assay: Tested for antitumor activity against P388 murine leukemia; format: functional, Mus musculus
Summary of the method: (§4)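 P388 cells kept by serial ip passage (10^5 cells) in DBA2 male mice. CD2F1 mice inoculated iv with 10^6 cells on day 0. Drug given iv on days 1, 4 and 7. Daily observation for toxicity and survival over 60 days. Median survival time per group, expressed as %T/C = MST treated/MST control × 100.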

[2] = Resistance index is the ratio of IC50 of resistant cell line/IC50 of sensitive cell line; format: functional; summary of the method: as §1
L1210 = assay: Tested in vitro for inhibitory activity against L1210 murine leukemia; format: functional, cell-based; settings: Mus musculus
Summary of the method: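 L1210 suspension cells grown in McCoy's 5A with 10% horse serum, 10% CO2, 37 °C. Drug dissolved in water and added to 10^5 cells/tube at final 0.01, 0.1, 1 and 10 µg/mL.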

LoVo/DX (Homo sapiens) = assay: Tested in vitro for cytotoxic activity against Doxorubicin resistant Human colon Adenocarcinoma cell line
Mus musculus [3] = species: Mus musculus; assay: The compound was tested for antitumor activity against P388 murine leukemia; format: functional; summary of the method: as §4
Mus musculus [4] = assay: The compound was tested for antitumor activity against P388 murine leukemia at 60 (mg/kg/day) dose; 15/16 toxic deaths/total no of mice; format: ADME, organism-based; settings: in vivo
Mus musculus [5] = species: Mus musculus; assay: as §2; format: ADME, organism-based; settings: in vivo; summary of the method: as §3
Mus musculus [6] = assay: The compound was tested for antitumor activity against P388 murine leukemia at 27 (mg/kg/day) dose; format: functional; summary of the method: as §4
Mus musculus [7] = assay: The compound was tested for antitumor activity against P388 murine leukemia at 18 (mg/kg/day) dose; format: functional; summary of the method: as §4
Mus musculus [8] = assay: The compound was tested for antitumor activity against P388 murine leukemia at 12(mg/kg/day) dose; 0/16 toxic deaths/total no of mice; settings: in vivo
Mus musculus [9] = assay: The compound was tested for antitumor activity against P388 murine leukemia at 22 (mg/kg/day) dose; format: functional; summary of the method: as §4
Mus musculus [10] = assay: The compound was tested for antitumor activity against P388 murine leukemia at 8(mg/kg/day) dose; 0/8 toxic deaths/total no of mice; format: ADME, organism-based; settings: in vivo
Mus musculus [11] = assay: The compound was tested for antitumor activity against P388 murine leukemia at 12 (mg/kg/day) dose; format: functional; summary of the method: as §4
Mus musculus [12] = assay: The compound was tested for antitumor activity against P388 murine leukemia at 60 (mg/kg/day) dose; format: functional; summary of the method: as §4
Mus musculus [13] = assay: The compound was tested for antitumor activity against P388 murine leukemia at 18 (mg/kg/day) dose; 1/40 toxic deaths/total no of mice; format: ADME, organism-based; settings: in vivo
Mus musculus [14] = assay: The compound was tested for antitumor activity against P388 murine leukemia at 27 (mg/kg/day) dose;7/55 toxic deaths/total no of mice; format: ADME, organism-based; settings: in vivo
Mus musculus [15] = assay: The compound was tested for antitumor activity against P388 murine leukemia at 22 (mg/kg/day) dose; 1/8 toxic deaths/total no of mice; format: ADME, organism-based; settings: in vivo
Mus musculus [16] = assay: The compound was tested for antitumor activity against P388 murine leukemia at 40 (mg/kg/day) dose; format: functional; summary of the method: as §4
Mus musculus [17] = assay: The compound was tested for antitumor activity against P388 murine leukemia at 8 (mg/kg/day) dose; format: functional; summary of the method: as §4
Mus musculus [18] = assay: The compound was tested for antitumor activity against P388 murine leukemia at 40 (mg/kg/day) dose; 25/37 toxic deaths/total no of mice; format: ADME, organism-based; settings: in vivo
Mus musculus [19] = assay: The compound was tested for antitumor activity against P388 murine leukemia at 3 (mg/kg/day) dose; 12/132 -no. of toxic deaths/no. of mice; format: ADME, organism-based; settings: in vivo
Mus musculus [20] = assay: The compound was tested for antitumor activity against P388 murine leukemia at 2 (mg/kg/day) dose; 0/82 -no. of toxic deaths/no. of mice; format: ADME, organism-based; settings: in vivo
Mus musculus [21] = assay: The compound was tested for antitumor activity against P388 murine leukemia at 4 (mg/kg/day) dose; 43/48 -no. of toxic deaths/no. of mice; format: ADME, organism-based; settings: in vivo
Mus musculus [22] = species: Mus musculus; assay: The compound was tested for antitumor activity against P388 murine leukemia by measuring median survival time of treated mice/median survival time of control x 100; format: functional
Mus musculus [23] = assay: The compound was tested for antitumor activity against P388 murine leukemia at 6 (mg/kg/day) dose; format: functional; summary of the method: as §4
Mus musculus [24] = assay: The compound was tested for antitumor activity against P388 murine leukemia at 9 (mg/kg/day) dose; 3/8 -no. of toxic deaths/no. of mice; format: ADME, organism-based; settings: in vivo
Mus musculus [25] = assay: The compound was tested for antitumor activity against P388 murine leukemia at 6 (mg/kg/day) dose; 0/15 -no. of toxic deaths/no. of mice; format: ADME, organism-based; settings: in vivo
Mus musculus [26] = assay: The compound was tested for antitumor activity against P388 murine leukemia at 7.5 (mg/kg/day) dose; 0/16 -no. of toxic deaths/no. of mice; format: ADME, organism-based; settings: in vivo
Mus musculus [27] = assay: The compound was tested for antitumor activity against P388 murine leukemia at 9 (mg/kg/day) dose; format: functional; summary of the method: as §4

| SMILES | IC50 (LoVo) [µg/mL] | MTD [1] [mg/kg/day] | T/C (P388) | Ratio [2] | IC50 (L1210) [µg/mL] | IC50 (LoVo/DX (Homo sapiens)) [µg/mL] | further results |
| --- | --- | --- | --- | --- | --- | --- | --- |
| CCN(CC)CCNc1ccc(NCCN(CC)CC)c2c1C(=O)c1ccncc1C2=O | 0.29 (≈ 0.663 µM) | 60 | 122% | 2.4 | 0.06 (≈ 0.137 µM) | 0.69 (≈ 1.58 µM) |  |
| CC(=O)NCCNc1ccc(NCCNC(C)=O)c2c1C(=O)c1ccncc1C2=O |  |  |  |  | > 10 |  |  |
| CC(C)NCCNc1ccc(NCCNC(C)C)c2c1C(=O)c1ccncc1C2=O | 0.3 (≈ 0.733 µM) |  |  | 11 | 0.03 (≈ 0.0733 µM) | 3.4 (≈ 8.3 µM) |  |
| NCCNc1ccc(NCCN)c2c1C(=O)c1cc[n+]([O-])cc1C2=O | 7.3 (≈ 21.4 µM) | 60 | 200% | 10 |  | 62.6 (≈ 183 µM) |  |
| NCCCCNc1ccc(NCCCCN)c2c1C(=O)c1ccncc1C2=O | 2.27 (≈ 5.95 µM) | 35 |  | 0.4 | 1.5 (≈ 3.93 µM) | 0.83 (≈ 2.18 µM) | T/C (Mus musculus [3]): 100% |
| Cl.NCCNc1ccc(NCCN)c2c1C(=O)c1ccncc1C2=O |  |  |  |  | 0.01 |  | Toxic deaths (Mus musculus [4]): 15; maximum tolerated dose (Mus musculus [5]): 27 mg/kg/day; T/C (Mus musculus [6]): 230%; T/C (Mus musculus [7]): 206%; Toxic deaths (Mus musculus [8]): 0; T/C (Mus musculus [9]): 250%; Toxic deaths (Mus musculus [10]): 0; T/C (Mus musculus [11]): 194%; T/C (Mus musculus [12]): 36%; Toxic deaths (Mus musculus [13]): 1; Toxic deaths (Mus musculus [14]): 7; Toxic deaths (Mus musculus [15]): 1; T/C (Mus musculus [16]): 128%; T/C (Mus musculus [17]): 162%; Toxic deaths (Mus musculus [18]): 25 |
| O=C1c2ccncc2C(=O)c2c(NCCN3CCOCC3)ccc(NCCN3CCOCC3)c21 | 5.32 (≈ 11.4 µM) | 60 | 122% | 0.4 | 1.1 (≈ 2.36 µM) | 2.3 (≈ 4.94 µM) |  |
| O=C1c2c(O)ccc(O)c2C(=O)c2c(NCCNCCO)ccc(NCCNCCO)c21 [MITOXANTRONE] | 0.009 (≈ 0.0202 µM) | 3 | 172% and 138% | 28 | 0.009 (≈ 0.0202 µM) | 0.25 (≈ 0.562 µM) | LD10 (Mus musculus [5]): 2 mg/kg/day and 4 mg/kg/day; Toxic deaths (Mus musculus [19]): 12; Toxic deaths (Mus musculus [20]): 0; Toxic deaths (Mus musculus [21]): 43; T/C (Mus musculus [22]): 196% |
| CN(C)CCCNc1ccc(NCCCN(C)C)c2c1C(=O)c1ccncc1C2=O | 0.15 (≈ 0.366 µM) |  |  | 2.4 | 0.3 (≈ 0.733 µM) | 0.36 (≈ 0.879 µM) |  |
| COc1cccc2c1C(=O)c1c(O)c3c(c(O)c1C2=O)C[C@@](O)(C(=O)CO)C[C@@H]3O[C@H]1C[C@H](N)[C@H](O)[C@H](C)O1 [DOXORUBICIN] | 0.03 (≈ 0.0552 µM) | 7.5 | 181% | 133 |  | 4 (≈ 7.36 µM) | T/C (Mus musculus [23]): 175%; Toxic deaths (Mus musculus [24]): 3; Toxic deaths (Mus musculus [25]): 0; Toxic deaths (Mus musculus [26]): 0; T/C (Mus musculus [27]): 222% |
| CNCCNc1ccc(NCCNC)c2c1C(=O)c1ccncc1C2=O.Cl | 0.08 | 8 | 189% | 36 |  | 2.9 |  |
| NCCCNc1ccc(NCCCN)c2c1C(=O)c1ccncc1C2=O | 2.1 (≈ 5.94 µM) | 40 | 155% | 26 | 0.1 (≈ 0.283 µM) | 54.5 (≈ 154 µM) |  |
| O=C1c2ccncc2C(=O)c2c(NCCNCCO)ccc(NCCNCCO)c21 | 1.3 (≈ 3.14 µM) | 40 | 118% | 76 | 0.06 (≈ 0.145 µM) | 99.5 (≈ 241 µM) |  |
| COCCNCCNc1ccc(NCCNCCOC)c2c1C(=O)c1ccncc1C2=O |  |  |  |  | 0.44 (≈ 0.997 µM) |  |  |
| O=C1c2ccncc2C(=O)c2c(NCCN3CC3)ccc(NCCN3CC3)c21 |  |  |  |  | 0.002 (≈ 0.0053 µM) |  |  |
| NCCNc1ccc(NCCN)c2c1C(=O)c1ccncc1C2=O [PIXANTRONE] | 0.24 (≈ 0.738 µM) |  |  | 30 |  | 7.2 (≈ 22.1 µM) |  |
| O=C1c2ccccc2C(=O)c2c(NCCNCCO)ccc(NCCNCCO)c21 [AMETANTRONE] | 0.4 (≈ 0.97 µM) | 58 | 127% | 87 | 0.03 (≈ 0.0727 µM) | 34.7 (≈ 84.1 µM) |  |
| CCNCCNc1ccc(NCCNCC)c2c1C(=O)c1ccncc1C2=O |  |  |  |  | 0.01 (≈ 0.0262 µM) |  |  |
| O=C1c2ccncc2C(=O)c2c(NCCN3CCCC3)ccc(NCCN3CCCC3)c21 | 0.5 (≈ 1.15 µM) | 60 | 100% | 1.4 | 0.09 (≈ 0.208 µM) | 0.7 (≈ 1.61 µM) |  |
| CC(C)N(CCNc1ccc(NCCN(C(C)C)C(C)C)c2c1C(=O)c1ccncc1C2=O)C(C)C | 2.5 (≈ 5.06 µM) |  |  | 1.1 | 1.8 (≈ 3.65 µM) | 2.8 (≈ 5.67 µM) |  |
| CCCNCCNc1ccc(NCCNCCC)c2c1C(=O)c1ccncc1C2=O | 0.2 (≈ 0.488 µM) |  |  | 14 | 0.04 (≈ 0.0977 µM) | 2.8 (≈ 6.84 µM) |  |
| O=C1c2ccncc2C(=O)c2c(NCCOCCO)ccc(NCCOCCO)c21 | 8.7 (≈ 20.9 µM) |  |  | 31 |  | 267 (≈ 642 µM) |  |
| CN(C)CCNc1ccc(NCCN(C)C)c2c1C(=O)c1cc[n+]([O-])cc1C2=O | 0.44 (≈ 1.11 µM) | 40 | 122% | 6 |  | 2.6 (≈ 6.54 µM) |  |
| CN(C)CCNc1ccc(NCCN(C)C)c2c1C(=O)c1ccncc1C2=O | 0.076 (≈ 0.199 µM) |  |  | 1.7 | 0.006 (≈ 0.0157 µM) | 0.13 (≈ 0.341 µM) |  |
